Published values of several laboratories.
Protocols differ between the studies behind these lines.

| SMILES | tested on | assay | test system | setting | quantity | value |
| --- | --- | --- | --- | --- | --- | --- |
| CC(C)C[C@H](NC(=O)[C@H](Cc1ccccc1)NC(=O)c1cnccn1)B(O)O | CHP-212 | cell growth or viability, SRB |  | 4.572 nM | viability | 102% |
| COc1ccc(F)cc1C(=O)NCc1ccc(-c2nn([C@@H](C)C(F)(F)F)c(N)c2C(N)=O)cc1 |  |  | male human, plasma | oral, 200 mg, single dose | AUC(0-inf) | 105000 ng·h/mL |
| CC(=O)N(C)[C@H]1CCN(C(=O)c2cnc3c(c2)C[C@](C)(c2ccc(F)cc2)N3)C1 |  |  | male human, plasma | oral, 30 mg, multiple doses, once daily, steady state | AUC(0-t) | 3.63 µM·h |
| CNC(=O)c1cc(Oc2ccc(NC(=O)Nc3ccc(Cl)c(C(F)(F)F)c3)cc2)ccn1 | WISH | cell growth or viability, MTT |  | 3.125 µM, 24 h | viability | 86.2% |
| NCc1cc2c(cc1F)C(=O)N(C1CCC(=O)NC1=O)C2 (stereo not shown) |  |  | male cynomolgus monkey, plasma | oral, 0.3 mg/kg, 2 h | concentration | 1.07 ng/mL |
| O=C(O)COc1cccc(-c2nc(Nc3ccc4[nH]ncc4c3)c3ccccc3n2)c1 | Organic anion transporter 3 (SLC22A8, Homo sapiens, UniProt Q8TCC7) | transporter uptake, inhibitor, radiometric |  |  | IC50 | 15.9 µM |
| CC(C)n1c(C2CCNCC2)nc2c([N+](=O)[O-])c(Br)c(Br)cc21 |  |  | human, plasma | oral, 100 mg, patients | AUC(0-t) | 952 ng·h/mL |
| O=C(COc1ccc(Cl)cc1)NC12CC(c3nnc([C@H]4C[C@@H](OC(F)(F)F)C4)o3)(C1)C2 |  |  | human, plasma | oral, 260 mg, multiple doses, once daily, steady state, healthy volunteers | AUC | 296 µM·h |
| COc1ccc2c(c1)CN(C(=O)CCN1CCC(Cc3ccccc3)CC1)CC[S@@+]2[O-] |  |  | male human, plasma | intravenous, 0.01 mg/kg, healthy volunteers | AUC(0-t) | 45.2 ng·h/mL |
| CC(=O)O[C@H]1C(=O)[C@@]2(C)[C@H]([C@H](OC(=O)c3ccccc3)[C@]3(O)C[C@H](OC(=O)[C@H](O)[C@@H](NC(=O)c4ccccc4)c4ccccc4)C(C)=C1C3(C)C)[C@]1(OC(C)=O)CO[C@@H]1C[C@@H]2O | CHP-212 | cell growth or viability, SRB |  | 1.524 nM | viability | 89.8% |
